The results in this text go back to ChEMBL document CHEMBL1126557, “Novel antiasthmatic agents with dual activities of thromboxane A2 synthetase inhibition and bronchodilation. 2. 4-(3-Pyridyl)-1(2H)-phthalazinones” (J Med Chem, 1993).

One may read the inhibition in vivo as the percentage by which the read-out fell short of the control. For orientation: IC50 means the concentration that inhibits the measured activity by half. As a reminder, the inhibition is the share of the control response that was lost under treatment.

Test [1] concerns Cavia porcellus. The test is described as follows: Tested in vivo for anaphylactic bronchoconstriction in OA sensitized guinea pig at intraduodenal dose of 10 mg/kg for 30 min. It is filed as functional. Particulars: Lung, 0.5 h. In outline: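 Male Hartley guinea pigs (300–400 g) sensitized by ip and sc injection of 50 mg ovalbumin 15 days earlier. Anesthetized with pentobarbital 35 mg/kg ip, insufflation pressure recorded. Compound 10 mg/kg intraduodenal 30 min before challenge with OA aerosol (10 mg/mL, 10 s, ultrasonic nebulizer) through a by-passed ventilatory system. Reported as % inhibition.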

In test [2] the test system is Cavia porcellus. Description: Tested in vivo for spasmogen inhalation induced collapse in conscious guinea pig in presence of acetylcholine (0.2%). It is filed as functional. The method, boiled down:
(§1)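 Male guinea pigs (400–500 g), conscious, dosed orally with compound or vehicle, then placed in chambers. At 1 h, exposed for 9 min to spasmogen aerosol (acetylcholine 0.2% or histamine 0.03%). Time to collapse recorded; no collapse within 9 min counted as full protection. ≥3 doses tested. RD100 is the oral dose prolonging collapse time by 100 s over vehicle.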

The subject of test [3] is Cavia porcellus. The test is described as follows: Tested in vivo for spasmogen inhalation induced collapse in conscious guinea pig in presence of histamine (0.03%). It is filed as functional. The method, boiled down:
as §1

Test [4] deals with Cavia porcellus. The test is described as follows: Tested in vivo for histamine-induced bronchoconstriction in guinea pig at intraduodenal dose of 60 mg/kg. It is filed as functional. In outline: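 Male Dunkin-Hartley guinea pigs under ip pentobarbital (35 mg/kg), jugular vein and trachea cannulated, ventilated at 10 mL/kg, 60 strokes/min; insufflation pressure recorded by transducer. Histamine (1–5 μg/kg iv) repeated every 10 min until the control response was reproducible. Drug given intraduodenally through a catheter 30 min before histamine challenge.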

The species named for test [5] is Cavia porcellus. The test is described as follows: In vitro inhibitory effect on the contraction of guinea pig tracheal strips was examined for spontaneous contraction. It is filed as functional. As to conditions: Trachea.
Test [6] is filed under the species Cavia porcellus. The test is described as follows: In vitro inhibitory effect on the spasmogen-contracted guinea pig tracheal strips in presence of acetylcholine. As to conditions: Trachea. The test is classed as functional. The method, boiled down: (§2)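 Tracheal strips in oxygenated Krebs-Henseleit, preincubated 60 min with indomethacin (3 μM) to remove spontaneous tone, resting tension 1 g. Contraction induced by acetylcholine (10^-5 M final) or histamine (10^-4 M final), with indomethacin present. Compound added cumulatively […]. […] IC50 taken from the concentration-response curve.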

The species entered for test [7] is Cavia porcellus. The test is described as follows: In vitro inhibitory effect on the spasmogen-contracted guinea pig tracheal strips in presence of histamine. The test is classed as functional. As to conditions: Trachea. In outline:
as §2

Test [8] relates to Cavia porcellus. Description: In vivo inhibitory effect on airway constriction induced by histamine 2-5 micro g/kg iv at 1 min after 10 mg/kg iv dose of compound. The test is classed as functional. In outline:
(§3)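 Male Dunkin-Hartley guinea pigs anesthetized with pentobarbital 35 mg/kg ip, jugular vein and trachea cannulated, ventilated at 10 mL/kg, 60 strokes/min. Insufflation pressure recorded. Histamine 2–5 μg/kg iv repeated every 10 min until a reproducible control response. Compound 10 mg/kg iv 1 min before the next challenge.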

The target in test [9] is T1, Thromboxane-A synthase (Rattus norvegicus) (UniProt P49430).
T1 sequence (whole entry): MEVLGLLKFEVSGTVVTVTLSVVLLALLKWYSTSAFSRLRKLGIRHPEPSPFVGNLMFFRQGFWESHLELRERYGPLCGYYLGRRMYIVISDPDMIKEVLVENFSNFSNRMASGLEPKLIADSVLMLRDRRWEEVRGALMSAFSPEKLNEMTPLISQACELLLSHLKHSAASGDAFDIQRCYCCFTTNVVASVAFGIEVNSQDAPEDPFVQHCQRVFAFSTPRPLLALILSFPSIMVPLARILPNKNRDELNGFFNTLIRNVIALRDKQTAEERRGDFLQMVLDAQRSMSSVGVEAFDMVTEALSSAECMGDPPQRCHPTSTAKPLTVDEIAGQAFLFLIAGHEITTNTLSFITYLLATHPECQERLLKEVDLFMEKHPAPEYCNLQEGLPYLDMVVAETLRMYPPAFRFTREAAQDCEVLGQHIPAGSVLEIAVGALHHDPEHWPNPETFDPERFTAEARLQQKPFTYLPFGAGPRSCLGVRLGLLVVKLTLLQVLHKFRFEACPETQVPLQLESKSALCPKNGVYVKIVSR
Description: Tested ex vivo against TXA2 production in rat serum at 1 hr after peroral dose of 30 mg/kg and anesthetized with ether. The test is classed as functional, organism-based. Also on record: dose 30 mg/kg. The method, boiled down: (§4)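 Male SD rats (240–260 g), fasted 20 h, dosed orally with compound in 0.5% carboxymethylcellulose or vehicle alone. At 1 h, ether anesthesia and 2 mL cardiac blood taken and clotted at 37 °C for 90 min.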

The species named for test [10] is Cavia porcellus. Description: In vitro bronchodilatory activity in guinea pig isolated tracheal strips. It is filed as functional. Particulars: Trachea.
Test [11] relates to Cavia porcellus. The test is described as follows: Tested in vivo for histamine-induced bronchoconstriction in guinea pig at intraduodenal dose of 10 mg/kg for 30 min. As to conditions: 0.5 h. The test is classed as functional. In outline: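 Anesthetized, ventilated guinea pigs (pentobarbital 35 mg/kg ip) with insufflation pressure recorded. Histamine 2–5 μg/kg iv given repeatedly until a reproducible response. Compound 10 mg/kg injected into the duodenum through a catheter 30 min before histamine challenge. Expressed as % inhibition of the control response.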

For test [12], the system named is Rattus norvegicus. Description: Tested ex vivo against serum TXB2 production at 1 hr after oral dose of 3 mg/kg of drug to rat. The test is classed as functional. The method, boiled down:
as §4

The test system of test [13] is Rattus norvegicus. Description: Tested ex vivo against serum TXB2 production at 1 hr after oral dose of 30 mg/kg of drug to rat. The test is classed as functional. In outline:
as §4

In test [14] the target is T2, Thromboxane-A synthase (Homo sapiens, UniProt P24557).
T2 sequence (P24557 whole entry): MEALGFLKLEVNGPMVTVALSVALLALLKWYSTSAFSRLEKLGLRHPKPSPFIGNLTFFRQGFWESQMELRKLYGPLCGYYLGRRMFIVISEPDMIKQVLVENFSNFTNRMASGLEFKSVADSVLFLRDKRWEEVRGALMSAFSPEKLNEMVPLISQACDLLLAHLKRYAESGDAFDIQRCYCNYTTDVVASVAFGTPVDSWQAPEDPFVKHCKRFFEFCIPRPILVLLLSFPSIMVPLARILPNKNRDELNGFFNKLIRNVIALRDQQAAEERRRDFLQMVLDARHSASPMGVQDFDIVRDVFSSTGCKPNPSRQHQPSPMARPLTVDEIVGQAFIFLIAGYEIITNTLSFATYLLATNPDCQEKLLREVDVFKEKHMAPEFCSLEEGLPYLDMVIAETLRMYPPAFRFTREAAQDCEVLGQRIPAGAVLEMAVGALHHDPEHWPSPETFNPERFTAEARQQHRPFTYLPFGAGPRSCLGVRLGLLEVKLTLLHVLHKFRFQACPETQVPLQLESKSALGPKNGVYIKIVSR
The test is described as follows: Tested in vitro against TXA2 synthetase inhibitory activity in human microsome. In outline:
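Commercial human platelet microsomes. Preincubated with compound for 3 min at 25 °C in Tris-HCl 15 mM, NaCl 140 mM, glucose 10 mM, pH 7.6. Arachidonic acid 1–3 μM added, then 3 min at 25 °C. Stopped by chilling and acidifying to pH 3 with HCl, centrifuged, supernatant TXB2 measured by RIA.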

The target of test [15] is T2, Thromboxane-A synthase. The test is described as follows: Tested in vitro against TXA2 synthetase inhibitory activity in human platelet. The method, boiled down: (§5)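 Citrated human or rat blood centrifuged to platelet-rich plasma and platelets resuspended in Krebs-Henseleit at 1×10^8 cells/mL. Used for TXB2 production.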
In test [16] the target is T2, Thromboxane-A synthase. The test is described as follows: Tested in vitro against TXA2 synthetase inhibitory activity in human whole blood. It is filed as tissue-based. In outline: (§6)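 Non-anticoagulated human or rat blood split into 0.5-mL aliquots, each with one drug concentration or vehicle. Vortexed, then clotted 60 min at 37 °C. Serum deproteinized with EtOH and TXB2 measured by RIA. % inhibition against control.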

For test [17], the target named is T3, Thromboxane-A synthase (Rattus norvegicus, UniProt P49430).
T3 sequence (P49430 whole entry): T1 sequence (whole entry)
The test is described as follows: Tested in vitro against TXA2 synthetase inhibitory activity in rat platelet. In outline: as §5

In test [18] the target is T3, Thromboxane-A synthase. The test is described as follows: Tested in vitro against TXA2 synthetase inhibitory activity in rat whole blood. It is filed as tissue-based. The method, boiled down:
as §6

Test [19] relates to Cavia porcellus. The test is described as follows: In vivo inhibitory effect on airway constriction induced by histamine 2-5 ug/kg iv at 1 min after 10 mg/kg iv dose of compound. It is filed as functional. The method, boiled down: as §3
Test [20] deals with Thromboxane-A synthase (Oryctolagus cuniculus). The test is described as follows: Tested in vitro against rabbit thromboxane A2 synthetase (TXA2) at 1 uM.

A value given as a limit tells only on which side of the number the result lay.

For the molecule `Cn1c(=O)c2[nH]cnc2n(C)c1=O.Cn1c(=O)c2[nH]cnc2n(C)c1=O.NCCN` [AMINOPHYLLINE], the inhibition in vivo at 10 mg/kg in the test with Cavia porcellus [1] is 42%; with Cavia porcellus [8], 86%. Moreover, the values for the RD100 in the test with Cavia porcellus [2] and in the test with Cavia porcellus [3] were 66 mg/kg and greater than 60 mg/kg, respectively. For the same molecule, at 60 mg/kg the inhibition in vivo in the test on Cavia porcellus [4] was 87%. The results for the IC50 in the test filed under Cavia porcellus [5], in the test listed under Cavia porcellus [6] and in the test filed under Cavia porcellus [7] were 44 µM, 300 µM and 320 µM, respectively. This molecule also gave an inhibition in test [9] of 0%.

As for `Cn1nc(-c2cncs2)c2ccccc2c1=O`, the 50% inhibitory concentration (IC50) is 1.58 µM in the test filed under Cavia porcellus [10]; 1.8 µM in the test filed under Cavia porcellus [5]; 46 µM in the test filed under Cavia porcellus [6]; 28 µM in the test filed under Cavia porcellus [7]; 3.9 µM against Thromboxane-A synthase [14]; 0.5 µM against Thromboxane-A synthase [15]. Moreover, the IC50 against Thromboxane-A synthase [16] is 8.7 µM; on Thromboxane-A synthase [17] it was 0.3 µM; against Thromboxane-A synthase [18], 3.3 µM. The figures for the inhibition in vivo at 10 mg/kg in the test with Cavia porcellus [1] and in the test with Cavia porcellus [11] were 61% and 68%, respectively. Besides, the RD100 with Cavia porcellus [2] stood at 6.6 mg/kg; with Cavia porcellus [3] it was 11.2 mg/kg. In the test on Rattus norvegicus [12], this molecule returned an inhibition in vivo at 3 mg/kg of 50%. Besides, in the test on Rattus norvegicus [13], the inhibition in vivo at 30 mg/kg was 83%. The molecule also displayed an inhibition in test [9] of 83%.

In the case of `CCn1nc(-c2cccnc2)c2ccccc2c1=O`, the IC50 in the test listed under Cavia porcellus [10] is 1.32 µM; in the test listed under Cavia porcellus [5], 1.6 µM; in the test listed under Cavia porcellus [6] it was 57 µM; in the test filed under Cavia porcellus [7], 46 µM; at Thromboxane-A synthase [14] it was 1.6 µM; at Thromboxane-A synthase [15], 27.9 µM. Besides, the IC50 against Thromboxane-A synthase [16] came out at 2.3 µM; on Thromboxane-A synthase [17], 1.3 µM; at Thromboxane-A synthase [18], 1.7 µM. Further, the inhibition in vivo at 10 mg/kg turned out to be 71% with Cavia porcellus [1], 72% in the test on Cavia porcellus [11] and 100% in the test with Cavia porcellus [19]. For the same molecule, the RD100 worked out at 3.8 mg/kg in the test with Cavia porcellus [2] and 6.5 mg/kg in the test on Cavia porcellus [3]. The inhibition in vivo at 3 mg/kg in the test on Rattus norvegicus [12] came out at 66%. Further, the inhibition in vivo at 30 mg/kg in the test on Rattus norvegicus [13] is 92%. Further, the inhibition in test [9] came out at 92%; in test [20], 87%.
